Test results published in ChEMBL document CHEMBL1157562, “Piperazinyl glutamate pyridines as potent orally bioavailable P2Y12 antagonists for inhibition of platelet aggregation” (J Med Chem, 2010).

Tests used:
P2Y purinoceptor 12 = P2Y purinoceptor 12 (Homo sapiens, UniProt Q9H244); assay: Displacement of [33P]ADP from human recombinant P2Y12 receptor expressed in CHO cells; type: cell-based
Summary of the method: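 Washed membranes from CHO cells expressing synthetic human P2Y12, incubated 1 h at room temperature with 0.2 nM 33P-MeSADP in 50 mM Tris/100 mM NaCl/1 mM EDTA. Compound was tested as a 7-point 3-fold series in triplicate. Nonspecific binding was defined with 300 nM 2-MeSADP, followed by filtration.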

[1] = Antiplatelet aggregation activity against adenosine diphosphate-induced human platelet rich plasma assessed as inhibition of platelet aggregation by turbidimetric method; type: functional; settings: Homo sapiens, Platelet, Plasma
Summary of the method: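 Human PRP, prepared by two-step centrifugation and adjusted to 330 000 platelets/μL with PPP. Compound was preincubated 5 min at 37 °C in 0.5% DMSO, then 20 μM ADP was added. OD626 was read kinetically for 15 min at 37 °C with mixing between reads.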

Sequence of P2Y purinoceptor 12 (Q9H244 whole entry): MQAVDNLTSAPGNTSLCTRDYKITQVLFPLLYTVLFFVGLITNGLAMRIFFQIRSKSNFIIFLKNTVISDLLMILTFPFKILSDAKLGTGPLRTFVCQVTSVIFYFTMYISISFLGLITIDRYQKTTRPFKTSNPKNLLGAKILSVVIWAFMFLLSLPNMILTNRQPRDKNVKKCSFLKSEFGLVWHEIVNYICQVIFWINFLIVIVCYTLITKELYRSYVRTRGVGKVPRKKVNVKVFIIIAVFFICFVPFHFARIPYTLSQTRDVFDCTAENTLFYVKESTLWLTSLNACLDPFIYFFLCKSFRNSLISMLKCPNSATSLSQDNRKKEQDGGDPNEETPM

| Structure (SMILES) | Ki (P2Y purinoceptor 12) [µM] | IC50 [1] [µM] |
| --- | --- | --- |
| O=C(O)CC[C@H](NC(=O)c1cccc(-c2ccccc2)n1)C(=O)N1CCN(C(=O)OC2CCCC2)CC1 | 0.047 | > 100 |
| CCCCCOC(=O)N1CCN(C(=O)[C@H](CCC(=O)O)NC(=O)c2cc(NC(=O)OCCOC)cc(-c3ccccc3)n2)CC1 | 0.0014 | > 10 |
| CCCCCNC(=S)N1CCN(C(=O)[C@H](CCC(=O)O)NC(=O)c2cccc(-c3ccccc3)n2)CC1 | 0.006 | 42 |
| Cc1cccc(N2CCN(C(=O)[C@H](CCC(=O)O)NC(=O)c3cc(-c4ccccc4)ccn3)CC2)c1 | > 5.7 | > 100 |
| O=C(O)CC[C@H](NC(=O)c1cccc(-c2ccccc2)n1)C(=O)N1CCN(C(=O)OCC(F)(F)F)CC1 | 0.094 | > 100 |
| CCOC(=O)N1CCN(C(=O)CNC(=O)c2cc(-c3ccccc3)cc(-c3ccccc3)n2)CC1 | 0.733 | > 50 |
| O=C(O)CC[C@H](NC(=O)c1cccc(-c2ccccc2)n1)C(=O)N1CCN(C(=O)OCCC2CC2)CC1 | 0.015 | > 100 |
| CCOC(=O)N1CCN(C(=O)[C@H](CCC(=O)O)NC(=O)c2cc(-c3ccccc3)nc(-c3ccccc3)c2)CC1 | 0.484 | > 50 |
| CCCCCOC(=O)N1CCN(C(=O)[C@H](CCC(=O)O)NC(=O)c2cc(NC(C)=O)cc(-c3ccccc3)n2)CC1 | 0.0062 | > 10 |
| Cc1cccc(N2CCN(C(=O)[C@H](CCC(=O)O)NC(=O)c3cc(-c4ccccc4)cc(-c4ccccc4)n3)CC2)c1 | 0.15 | > 100 |
| O=C(O)CC[C@H](NC(=O)c1cccc(-c2ccccc2)n1)C(=O)N1CCN(C(=O)OCC2CCC2)CC1 | 0.028 | > 100 |
| CCOC(=O)N1CCN(C(=O)[C@H](CCC(=O)O)NC(=O)c2cc(N(C)C)cc(-c3ccccc3)n2)CC1 | 0.045 | > 100 |
| CCCN1CCN(C(=O)[C@H](CCC(=O)O)NC(=O)c2cccc(-c3ccccc3)n2)CC1 | > 3.8 | > 100 |
| CCOC(=O)N1CCN(C(=O)[C@H](CCC(=O)O)NC(=O)c2cc(-c3ccccc3)ccn2)CC1 | > 5.7 | > 100 |
| CCCCCOC(=O)N1CCN(C(=O)[C@H](CCC(=O)O)NC(=O)c2cc(N(C)CCOC)cc(-c3ccccc3)n2)CC1 | 0.0021 | > 100 |
| CCCCCOC(=O)N1CCN(C(=O)[C@H](CCC(=O)O)NC(=O)c2cc(NC(=O)NC(C)C)cc(-c3ccccc3)n2)CC1 | 0.0027 | > 10 |
| CCCCOC(=O)N1CCN(C(=O)[C@H](CCC(=O)O)NC(=O)c2cc(N(C)CCOC)cc(-c3ccccc3)n2)CC1 | 0.004 | > 100 |
| O=C(O)CC[C@H](NC(=O)c1cccc(-c2ccccc2)n1)C(=O)N1CCN(C(=O)Nc2ccccc2)CC1 | 0.842 | > 100 |
| CCCCCOC(=O)N1CCN(C(=O)[C@H](CCC(=O)O)NC(=O)c2cc(NC(=O)CN3CCOCC3)cc(-c3ccccc3)n2)CC1 | 0.003 | > 10 |
| CCCCNC(=S)N1CCN(C(=O)[C@H](CCC(=O)O)NC(=O)c2cccc(-c3ccccc3)n2)CC1 | 0.008 | 56 |
| CC(C)CCOC(=O)N1CCN(C(=O)[C@H](CCC(=O)O)NC(=O)c2cccc(-c3ccccc3)n2)CC1 | 0.033 | 88 |
| CCCCCCNC(=O)N1CCN(C(=O)[C@H](CCC(=O)O)NC(=O)c2cccc(-c3ccccc3)n2)CC1 | 0.054 | > 100 |

| Structure (SMILES) | Ki (P2Y purinoceptor 12) [µM] | IC50 [1] [µM] |
| --- | --- | --- |
| O=C(O)CC[C@H](NC(=O)c1cccc(-c2ccccc2)n1)C(=O)N1CCN(C(=O)c2ccccc2)CC1 | 1.88 | > 100 |
| COC(=O)N1CCN(C(=O)[C@H](CCC(=O)O)NC(=O)c2cccc(-c3ccccc3)n2)CC1 |  | > 100 |
| CC(C)(C)OC(=O)CC[C@H](NC(=O)c1cccc(-c2ccccc2)n1)C(=O)N1CCNCC1 | > 5.68 | > 100 |
| C#CCCOC(=O)N1CCN(C(=O)[C@H](CCC(=O)O)NC(=O)c2cccc(-c3ccccc3)n2)CC1 | 0.079 | > 100 |
| CCCCS(=O)(=O)N1CCN(C(=O)[C@H](CCC(=O)O)NC(=O)c2cccc(-c3ccccc3)n2)CC1 | > 3.59 | > 100 |
| CCCNC(=S)N1CCN(C(=O)[C@H](CCC(=O)O)NC(=O)c2cccc(-c3ccccc3)n2)CC1 | 0.042 | 81 |
| CC(C)CN1CCN(C(=O)[C@H](CCC(=O)O)NC(=O)c2cccc(-c3ccccc3)n2)CC1 | > 3.8 | > 100 |
| CCOC(=O)N1CCN(C(=O)CNC(=O)c2cccc(-c3ccccc3)n2)CC1 | 1.61 | > 100 |
| CCCCNC(=O)N1CCN(C(=O)[C@H](CCC(=O)O)NC(=O)c2cccc(-c3ccccc3)n2)CC1 | 0.613 | > 100 |
| CCNC(=O)N1CCN(C(=O)[C@H](CCC(=O)O)NC(=O)c2cccc(-c3ccccc3)n2)CC1 | 0.288 | 80 |
| CCCCCCCOC(=O)N1CCN(C(=O)[C@H](CCC(=O)O)NC(=O)c2cccc(-c3ccccc3)n2)CC1 |  | 56 |
| O=C(O)CC[C@H](NC(=O)c1cccc(-c2ccccc2)n1)C(=O)N1CCN(C(=O)OCC2CCCC2)CC1 | 0.046 | 82 |
| Cc1cccc(N2CCN(C(=O)[C@H](CCC(=O)O)NC(=O)c3cc(-c4ccccc4)cc(-c4ccccc4)c3)CC2)c1 | 1.43 | > 100 |
| CCCCCNC(=O)N1CCN(C(=O)[C@H](CCC(=O)O)NC(=O)c2cccc(-c3ccccc3)n2)CC1 | 0.055 | > 100 |
| CN(C)CC(=O)N1CCN(C(=O)[C@H](CCC(=O)O)NC(=O)c2cccc(-c3ccccc3)n2)CC1 | > 3.59 | > 100 |
| CCCCCOC(=O)N1CCN(C(=O)[C@H](CCC(=O)O)NC(=O)c2cc(NC(=O)CNC)cc(-c3ccccc3)n2)CC1 | 0.0057 | > 10 |
| CCCCCOC(=O)N1CCN(C(=O)[C@H](CCC(=O)O)NC(=O)c2cc(NC(=O)COC)cc(-c3ccccc3)n2)CC1 | 0.025 | > 10 |
| CCCCOC(=O)N1CCN(C(=O)[C@H](CCC(=O)O)NC(=O)c2cccc(-c3ccccc3)n2)CC1 |  | 28 |
| CC(=O)N1CCN(C(=O)[C@H](CCC(=O)O)NC(=O)c2cccc(-c3ccccc3)n2)CC1 | > 3.59 | > 100 |
| CCCOC(=O)N1CCN(C(=O)[C@H](CCC(=O)O)NC(=O)c2cccc(-c3ccccc3)n2)CC1 |  | 62 |
| COCCOC(=O)N1CCN(C(=O)[C@H](CCC(=O)O)NC(=O)c2cccc(-c3ccccc3)n2)CC1 | 0.492 | > 100 |
| CCCCCOC(=O)N1CCN(C(=O)[C@H](CCC(=O)O)NC(=O)c2cc(NC(=O)C3CCOCC3)cc(-c3ccccc3)n2)CC1 | 0.0085 | > 10 |

| Structure (SMILES) | Ki (P2Y purinoceptor 12) [µM] | IC50 [1] [µM] |
| --- | --- | --- |
| CCCN(CCC)c1cc(C(=O)N[C@@H](CCC(=O)O)C(=O)N2CCN(C(=O)OCC)CC2)nc(-c2ccccc2)c1 | 0.045 | > 100 |
| CCC(=O)N1CCN(C(=O)[C@H](CCC(=O)O)NC(=O)c2cccc(-c3ccccc3)n2)CC1 | > 3.59 | > 100 |
| CCOC(=O)N1CCN(C(=O)[C@H](CCC(=O)O)NC(=O)c2cc(-c3ccccc3)cc(-c3ccccc3)n2)CC1 | 0.015 | 76 |
| CCOC(=O)N1CCN(C(=O)[C@H](CCC(=O)O)NC(=O)c2cc(-c3ccccc3)nc(-c3ccccc3)n2)CC1 | 0.356 | > 100 |
| CCCC(=O)N1CCN(C(=O)[C@H](CCC(=O)O)NC(=O)c2cccc(-c3ccccc3)n2)CC1 | 3.1 | > 100 |
| CCCCCCCCOC(=O)N1CCN(C(=O)[C@H](CCC(=O)O)NC(=O)c2cccc(-c3ccccc3)n2)CC1 |  | > 100 |
| CCCCCCN1CCN(C(=O)[C@H](CCC(=O)O)NC(=O)c2cccc(-c3ccccc3)n2)CC1 | > 2.71 | > 100 |
| CCCCCOC(=O)N1CCN(C(=O)[C@H](CCC(=O)O)NC(=O)c2cc(CCCCCO)cc(-c3ccccc3)n2)CC1 | 0.0028 | > 10 |
| CCCNC(=O)N1CCN(C(=O)[C@H](CCC(=O)O)NC(=O)c2cccc(-c3ccccc3)n2)CC1 | 0.277 | > 100 |
| O=C(O)CC[C@H](NC(=O)c1cccc(-c2ccccc2)n1)C(=O)N1CCN(C(=O)OCc2ccccc2)CC1 | 0.196 | > 100 |
| CCNC(=S)N1CCN(C(=O)[C@H](CCC(=O)O)NC(=O)c2cccc(-c3ccccc3)n2)CC1 | 0.009 | 39 |
| CCCCCN1CCN(C(=O)[C@H](CCC(=O)O)NC(=O)c2cccc(-c3ccccc3)n2)CC1 | > 3.59 | > 100 |
| CCCCCOC(=O)N1CCN(C(=O)[C@H](CCC(=O)O)NC(=O)c2cccc(-c3ccccc3)n2)CC1 |  | 15 |
| Cc1cccc(N2CCN(C(=O)[C@H](CCC(=O)O)NC(=O)c3cccc(-c4ccccc4)c3)CC2)c1 | 1.31 | > 100 |
| CCCCC(=O)N1CCN(C(=O)[C@H](CCC(=O)O)NC(=O)c2cccc(-c3ccccc3)n2)CC1 | 1.43 | > 100 |
| O=C(O)CC[C@H](NC(=O)c1cccc(-c2ccccc2)n1)C(=O)N1CCN(C(=O)OC2CCCCC2)CC1 | 0.044 | > 100 |
| CCS(=O)(=O)N1CCN(C(=O)[C@H](CCC(=O)O)NC(=O)c2cccc(-c3ccccc3)n2)CC1 | > 3.59 | > 100 |
| CC(C)C(=O)N1CCN(C(=O)[C@H](CCC(=O)O)NC(=O)c2cccc(-c3ccccc3)n2)CC1 | > 3.59 | > 100 |
| CCCCCCOC(=O)N1CCN(C(=O)[C@H](CCC(=O)O)NC(=O)c2cccc(-c3ccccc3)n2)CC1 |  | 19 |
| CCOC(=O)N1CCN(C(=O)[C@H](CCC(=O)O)NC(=O)c2ccccn2)CC1 | > 5.4 | > 100 |
| CC(C)(C)CCOC(=O)N1CCN(C(=O)[C@H](CCC(=O)O)NC(=O)c2cccc(-c3ccccc3)n2)CC1 | 0.042 | > 100 |
| Cc1cccc(N2CCN(C(=O)[C@H](CCC(=O)O)NC(=O)c3cccc(-c4ccccc4)n3)CC2)c1 |  | > 100 |
